These results are taken from article PMC7496893 (Clinical Pharmacology in Drug Development, 2019).

Entries after “also recorded” stand apart in the source; their conditions may differ. Like-named read-outs stand apart in the source and are kept apart here. Marks after values point to notes of the source that are not given here. Where only a bound is given, the exact number is not on record here.

A short description of one series: Safety assessment. In kind it is in vivo, human (Japanese subjects). Particulars: for tolerability: non-RA subjects with normal, mild or moderate hepatic impairment, single oral dose. A digest of the protocol:
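The safety set was every subject dosed with one 150 mg tablet after an overnight fast, assessed throughout the study. TEAEs were events that started or worsened after dosing, coded with Japanese MedDRA J16.0. Assessments also covered vital signs, ECG, hematology, biochemistry, urinalysis and liver tests: ALP, ALT, γ-GTP, total bilirubin and AST.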

The conditions of series [1]: cited from earlier work.
Series [2] is classed as in vivo, human (Japanese subjects). As to conditions: for CL/F: single oral 150 mg, mean (SD). The procedure, abridged: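 Open-label parallel-group study with planned 8 per group: normal, Child-Pugh A (5–6 points) or B (7–9 points). Subjects took one 150 mg tablet with 150 mL water after an overnight fast. Blood was drawn predose, at 15 min, every 30 min to 2 h, then at 3–72 h. Plasma parent was measured by validated LC-MS/MS (LLOQ 0.25 ng/mL, linear 0.25–500 ng/mL). GMR and 90% CI came from a mixed model with hepatic group as a fixed effect.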

Another series deals with rheumatoid arthritis. Particulars: daily doses of 100 mg and 150 mg; cited from earlier work.
In series [3] the test system is organic anion transporting polypeptide 1B1. As to conditions: peficitinib with rosuvastatin; cited from earlier work.
A further series deals with P-glycoprotein. As to conditions: verapamil (P-glycoprotein inhibitor); cited from earlier work.

On to `NC(=O)c1cnc2[nH]ccc2c1N[C@@H]1[C@@H]2CC3C[C@H]1C[C@@](O)(C3)C2` [Peficitinib], for which, in “Safety assessment” (all subjects), the “changes from baseline in vital signs, ECG, or clinical laboratory parameters” value was “no clinically significant changes; also recorded: no clinically meaningful changes”. In addition, the deaths result in the series “Safety assessment” (all subjects) is listed as “no deaths”. In addition, the “serious TEAEs” value in “Safety assessment” (all subjects) is “no serious TEAEs”. In the series “Safety assessment” (all subjects), the “withdrawal from the study due to a TEAE” value is given as “no TEAEs leading to withdrawal; also recorded: no subjects withdrew”. The “number of TEAEs considered related to peficitinib” value in the series “Safety assessment” (all subjects (N = 24)) is “Four”. For the same compound, the Back pain was 0 n (%) in “Safety assessment” (mild impairment (n = 8)), 0 n (%) in the series “Safety assessment” (moderate impairment (n = 8)), 1 (12.5) n (%) in “Safety assessment” (normal function (n = 8)) and 1 (4.2) n (%) in the series “Safety assessment” (total (N = 24)). Further, the Blood urine present in the series “Safety assessment” (mild impairment (n = 8)) is listed as 1 (12.5) n (%); in the series “Safety assessment” (moderate impairment (n = 8)) it was 0 n (%); in the series “Safety assessment” (normal function (n = 8)), 0 n (%); in “Safety assessment” (total (N = 24)), 1 (4.2) n (%). In addition, the Diarrhea in the series “Safety assessment” (mild impairment (n = 8)) is on record as 1 (12.5) n (%); in the series “Safety assessment” (moderate impairment (n = 8)), 0 n (%); in the series “Safety assessment” (normal function (n = 8)), 0 n (%); in “Safety assessment” (total (N = 24)), 1 (4.2) n (%). Moreover, the Hypotension in the series “Safety assessment” (mild impairment (n = 8)) is 0 n (%); in “Safety assessment” (moderate impairment (n = 8)), 1 (12.5) n (%); in the series “Safety assessment” (normal function (n = 8)), 0 n (%); in the series “Safety assessment” (total (N = 24)), 1 (4.2) n (%). The Nausea in “Safety assessment” (mild impairment (n = 8)) is recorded as 0 n (%); in “Safety assessment” (moderate impairment (n = 8)), 0 n (%); in the series “Safety assessment” (normal function (n = 8)), 1 (12.5) n (%); in “Safety assessment” (total (N = 24)), 1 (4.2) n (%). Moreover, the “TEAEs, Overall” value in the series “Safety assessment” (mild impairment (n = 8)) is given as 1 (12.5) ^b n (%); in “Safety assessment” (moderate impairment (n = 8)), 1 (12.5) n (%); in the series “Safety assessment” (normal function (n = 8), single oral 150 mg) it was 1 (12.5) ^a n (%). For the same compound, the tolerability result in the series “Safety assessment” was “well tolerated”; in “Safety assessment” (listed as peficitinib), “generally well tolerated”. For the same compound, the dose proportionality result in series [1] (multiple doses from 30 mg twice daily to 100 mg twice daily) and in series [1] (single dose from 3 to 300 mg) was “Dose proportionality was shown” in each case. In addition, the “plasma levels reached steady state” value in series [1] (multiple dosing, healthy subjects) is at most 3 days. The “GMR Impaired/Normal (90% CI), Cmax” value in series [2] (mild hepatic impairment vs normal hepatic function) is listed as 1.04 (0.71, 1.53) %; in series [2] (mild hepatic impairment vs normal hepatic function, listed as peficitinib), 1.04 (90% CI: 0.71, 1.53); in series [2] (moderate hepatic impairment vs normal hepatic function), 1.82 (1.24, 2.69) %; in series [2] (moderate hepatic impairment vs normal hepatic function, listed as peficitinib), 1.82 (90% CI: 1.24, 2.69). In addition, in series [2] (moderate hepatic impairment versus normal hepatic function), the “increase in geometric mean Cmax” value worked out at 82%. Besides, the exposure entry in series [2] (moderately impaired vs normal hepatic function, in words) is recorded as “higher exposure”. The results for the CL/F in series [2] (mild hepatic impairment), in series [2] (moderate hepatic impairment) and in series [2] (normal hepatic function) were 121.3 (54.89) L/h, 74.51 (32.28) L/h and 134.9 (25.77) L/h, respectively. In the series on rheumatoid arthritis, the “efficacy and tolerability in RA patients” value was “effective and well tolerated”. The “changes in the PK profile during coadministration” value in series [3] is reported as “did not demonstrate any clinically significant changes”. The “exposure in combination with verapamil” value in the series with P-glycoprotein is “increased exposure”.

For `CC(C)c1nc(N(C)S(C)(=O)=O)nc(-c2ccc(F)cc2)c1/C=C/[C@@H](O)C[C@@H](O)CC(=O)O` [rosuvastatin, reference compound], the “changes in the PK profile during coadministration” value in series [3] is “did not demonstrate any clinically significant changes”.
